Published values of several laboratories.
Compare with care: the assays were run in different laboratories.
Observed: thermal stability
Method: DSF
DCLK1: Serine/threonine-protein kinase DCLK1 (DCLK1, Homo sapiens, UniProt O15075)
GAK: Cyclin-G-associated kinase (GAK, Homo sapiens, UniProt O14976)
SIRT2: NAD-dependent protein deacetylase sirtuin-2 (SIRT2, Homo sapiens, UniProt Q8IXJ6)
lecA: PA-I galactophilic lectin (lecA, Pseudomonas aeruginosa, UniProt Q05097)

Cn1c2c(Cl)c(Cl)ccc2c2cn[nH]c(=O)c21
ΔTm (DCLK1; 10 µM): -0.2 °C

FC(F)(F)c1ccc2nccc(Nc3ccc(Cl)cc3)c2c1
ΔTm (GAK; 10 µM): 4.3 °C

CCCCCCCC(=O)Nc1ncc(Cc2cccc(OCc3cn(CCOC)nn3)c2)s1
ΔTm (SIRT2; 25 µM): 4.28 °C

CCN1CCC2(CC1)NC(=O)c1c(c3ccc(Cl)c(Cl)c3n1C)C2C#N (racemic)
ΔTm (DCLK1; 10 µM): 0.1 °C

Cc1cc(C)nc(SCC(=O)Nc2ncc(Cc3cccc(OCc4cn(Cc5ccc(OCCN6CCOCC6)cc5)nn4)c3)s2)n1
ΔTm (SIRT2; 25 µM): 6.63 °C

COc1ccccc1Nc1ccnc2ccc(C(F)(F)F)cc12
ΔTm (GAK; 10 µM): 3 °C

Cc1cc(C)nc(SCC(=O)Nc2ncc(Cc3cccc(OCc4cn(Cc5ccccc5C)nn4)c3)s2)n1
ΔTm (SIRT2; 25 µM): 4.26 °C

CC(C)(C)c1ccc(O)c(O)c1
ΔTm (lecA; 4 mM): -15.4 °C

CCC1(CC)NC(=O)c2c(c3ccc(Cl)c(Cl)c3n2C)C1C#N (centres unmarked)
ΔTm (DCLK1; 10 µM): 0 °C

Fc1cc(Nc2ccnc3ccc(C(F)(F)F)cc23)cc(F)c1F
ΔTm (GAK; 10 µM): 3.7 °C

N#Cc1cccc(O)c1O
ΔTm (lecA; 4 mM): 1.8 °C
